In ChEMBL document CHEMBL5357066, “Development of Novel Membrane Disrupting Lipoguanidine Compounds Sensitizing Gram-Negative Bacteria to Antibiotics” (ACS Med Chem Lett, 2024):

What was measured:
[1] = system: Pseudomonas aeruginosa; test: Antibacterial activity against Pseudomonas aeruginosa NCTC 13437 assessed as bacterial growth inhibition incubated for overnight by microbroth dilution method; assay type: functional
Outline: (§1)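 Broth microdilution in Tryptic Soy Broth. DMSO stocks were diluted in TSB as 2-fold series. Overnight TSB cultures were back-diluted to OD 0.01 and mixed 1:1 with compound. Incubation was overnight at 37 °C. MIC was the lowest concentration without visible growth (<0.1 OD600). DMSO vehicle was checked at equivalent concentrations.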

[2] = system: Acinetobacter baumannii; test: Antibacterial activity against Acinetobacter baumannii AYE assessed as bacterial growth inhibition incubated for overnight by microbroth dilution method; assay type: functional; outline: as §1
[3] = system: Acinetobacter baumannii; test: Antibacterial activity against Acinetobacter baumannii ATCC 17978 assessed as bacterial growth inhibition incubated for overnight by microbroth dilution method; assay type: functional; outline: as §1
[4] = system: Pseudomonas aeruginosa; test: Antibacterial activity against Pseudomonas aeruginosa PAO1 assessed as bacterial growth inhibition incubated for overnight by microbroth dilution method; assay type: functional; outline: as §1
[5] = system: Escherichia coli; test: Antibacterial activity against Escherichia coli NCTC 12923 assessed as bacterial growth inhibition incubated for overnight by microbroth dilution method; assay type: functional; outline: as §1
[6] = system: Klebsiella pneumoniae; test: Synergistic antibacterial activity against Klebsiella pneumoniae NCTC 13368 assessed as rifampicin MIC at <=0.25 times MIC incubated for overnight by microbroth dilution checkerboard assay; assay type: functional
Outline: (§2)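 Checkerboard microdilution under MIC conditions (TSB, overnight, 37 °C). Two-fold series of each agent were combined on one plate before bacteria were added, and single-agent MICs were measured on the same plate. FIC = sum of combination MIC/alone MIC for each agent, taken from the most synergistic well. Three independent repeats, mean ± SD. ≤0.5 was taken as strong synergy and 0.5–<1 as weak.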

[7] = system: Klebsiella pneumoniae; test: Synergistic antibacterial activity against […] Klebsiella pneumoniae M6 assessed as rifampicin MIC at <=0.25 times MIC incubated for overnight by microbroth dilution checkerboard assay; assay type: functional
Outline: (§3)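 Checkerboard run under the MIC conditions (TSB, overnight, 37 °C). Antibiotic and lipoguanidine 2-fold series were combined on one plate before bacteria were added. Growth/no-growth was scored as for the MIC (<0.1 OD600). Single-agent MICs were measured on the same plates. Three independent repeats were done.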

[8] = system: Acinetobacter baumannii; test: Synergistic antibacterial activity against Acinetobacter baumannii AYE assessed as rifampicin MIC at <=0.25 times MIC incubated for overnight by microbroth dilution checkerboard assay; assay type: functional; outline: as §2
[9] = system: Acinetobacter baumannii; test: Synergistic antibacterial activity against Acinetobacter baumannii ATCC 17978 assessed as rifampicin MIC at <=0.25 times MIC incubated for overnight by microbroth dilution checkerboard assay; assay type: functional; outline: as §2
[10] = system: Pseudomonas aeruginosa; test: Synergistic antibacterial activity against Pseudomonas aeruginosa PAO1 assessed as rifampicin MIC at <=0.25 times MIC incubated for overnight by microbroth dilution checkerboard assay; assay type: functional
Outline: (§4)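 Checkerboard microdilution in Tryptic Soy Broth, run like the MIC assay. Overnight TSB cultures were back-diluted to OD 0.01 and added 1:1 to the combined two-fold series of both agents, then incubated overnight at 37 °C. Growth/no-growth was called at <0.1 OD600. MICs alone were read on the same plates. FIC index came from the most synergistic well; three independent repeats, mean ± SD.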

[11] = system: Pseudomonas aeruginosa; test: Synergistic antibacterial activity against Pseudomonas aeruginosa NCTC 13437 assessed as rifampicin MIC at <=0.25 times MIC incubated for overnight by microbroth dilution checkerboard assay; assay type: functional; outline: as §4
[12] = system: Escherichia coli; test: Synergistic antibacterial activity against Escherichia coli NCTC 12923 assessed as rifampicin MIC at <=0.25 times MIC incubated for overnight by microbroth dilution checkerboard assay; assay type: functional; outline: as §2
[13] = system: Klebsiella pneumoniae; test: Synergistic antibacterial activity against Klebsiella pneumoniae NCTC 13368 assessed as fold change in rifampicin MIC at <=0.25 times MIC incubated for overnight by microbroth dilution checkerboard assay relative to rifampicin alone; assay type: functional; outline: as §3
[14] = system: Klebsiella pneumoniae; test: Synergistic antibacterial activity against […] Klebsiella pneumoniae M6 assessed as fold change in rifampicin MIC at <=0.25 times MIC incubated for overnight by microbroth dilution checkerboard assay relative to rifampicin alone; assay type: functional; outline: as §3
[15] = system: Acinetobacter baumannii; test: Synergistic antibacterial activity against Acinetobacter baumannii AYE assessed as fold change in rifampicin MIC at <=0.25 times MIC incubated for overnight by microbroth dilution checkerboard assay relative to rifampicin alone; assay type: functional; outline: as §2
[16] = system: Acinetobacter baumannii; test: Synergistic antibacterial activity against Acinetobacter baumannii ATCC 17978 assessed as fold change in rifampicin MIC at <=0.25 times MIC incubated for overnight by microbroth dilution checkerboard assay relative to rifampicin alone; assay type: functional; outline: as §2
[17] = system: Pseudomonas aeruginosa; test: Synergistic antibacterial activity against Pseudomonas aeruginosa PAO1 assessed as fold change in rifampicin MIC at <=0.25 times MIC incubated for overnight by microbroth dilution checkerboard assay relative to rifampicin alone; assay type: functional; outline: as §4
[18] = system: Pseudomonas aeruginosa; test: Synergistic antibacterial activity against Pseudomonas aeruginosa NCTC 13437 assessed as fold change in rifampicin MIC at <=0.25 times MIC incubated for overnight by microbroth dilution checkerboard assay relative to rifampicin alone; assay type: functional; outline: as §4
[19] = system: Escherichia coli; test: Synergistic antibacterial activity against Escherichia coli NCTC 12923 assessed as fold change in rifampicin MIC at <=0.25 times MIC incubated for overnight by microbroth dilution checkerboard assay relative to rifampicin alone; assay type: functional; outline: as §2
[20] = system: Klebsiella pneumoniae; test: Antibacterial activity against Klebsiella pneumoniae M6 assessed as bacterial growth inhibition incubated for overnight by microbroth dilution method
[21] = system: Klebsiella pneumoniae; test: Antibacterial activity against ESBL Klebsiella pneumoniae NCTC 13368 assessed as bacterial growth inhibition incubated for overnight by microbroth dilution method

For `NCCCCN=C(N)N` [AGMATINE], the MIC [1] was over 128 µg/mL, the MIC [2] was over 128 µg/mL and the MIC [3] was over 128 µg/mL. The MIC [4] was over 128 µg/mL, the MIC [5] was over 128 µg/mL and the MIC [6] was 32 µg/mL. It also gave an MIC [7] of 32 µg/mL, an MIC [8] of 16 µg/mL and an MIC [9] of 4 µg/mL. For the same compound, the MIC [10] was 32 µg/mL, the MIC [11] was 32 µg/mL and the MIC [12] was 32 µg/mL. The “fold change (FC)” value [13] was 0, the “fold change (FC)” value [14] was 0 and the “fold change (FC)” value [15] was 0. For the same compound, the “fold change (FC)” value [16] was 0, the “fold change (FC)” value [17] was 0 and the “fold change (FC)” value [18] was 0. The “fold change (FC)” value [19] was 0, the MIC [20] was over 128 µg/mL and the MIC [21] was over 128 µg/mL.
